Results collected from several papers.
Compare with care: the assays were run in different laboratories.
Target: Tyrosine-protein kinase receptor UFO (AXL, Homo sapiens, UniProt P30530)

SMILES	read-out	action	technique	tested at	endpoint	result
O=C(Nc1cnn(-c2csc(C(=O)NC3COC3)c2)c1)Nc1c(F)cccc1Cl	enzyme activity	inhibitor	–	5 µM	remaining activity	73%
Cc1nc(Cc2cccc(C(F)(F)F)c2)sc1-c1ccc(C(N)=O)nc1	binding	–	competition with immobilised ligand	1 µM	remaining binding	100%
CC(C)(C)c1nc(-c2cccc(NS(=O)(=O)c3c(F)cccc3F)c2F)c(-c2ccnc(N)n2)s1	enzyme activity	inhibitor	radiometric	1 µM	remaining activity	75%
COc1cc2ncnc(Nc3ccc(Oc4ccccc4)cc3C)c2cc1OC	enzyme activity	inhibitor	–	1 µM	inhibition	8%
COc1ccc(C(=O)Nc2sc3c(c2C(N)=O)CCCC3)cc1OC	enzyme activity	inhibitor	–	0.5 µM	remaining activity	84.4%
CCN(CC)CCNC(=O)c1c(C)[nH]c(/C=C2\C(=O)Nc3ccc(F)cc32)c1C	enzyme activity	inhibitor	–	1 µM	remaining activity	7%
Cc1cnc(NC2CCOCC2)nc1-n1cnc(C(=O)NC(CN)c2cc(F)cc(Cl)c2)c1 (centres unmarked)	enzyme activity	inhibitor	radiometric	1 µM	remaining activity	103%
COc1cc(Nc2c(C#N)cnc3cc(OCCCN4CCN(C)CC4)c(OC)cc23)c(Cl)cc1Cl	cell-free assay	–	–	0.5 µM	remaining signal	37.6%
Cc1ccc(C(=O)Nc2ccc(CN3CCN(C)CC3)c(C(F)(F)F)c2)cc1C#Cc1cnc2cccnn12	enzyme activity	–	–	23.5 nM	remaining activity	45%
N#CCCc1ccc2c(c1)-c1[nH]c3ccc([N+](=O)[O-])cc3c1CC(=O)N2	cell-free assay	–	–	0.5 µM	remaining signal	95.5%
CC(=O)N1CCC(c2ccc(C(=O)NC(=N)N)cc2C(F)(F)F)CC1	cell-free assay	–	competition with immobilised ligand	1 µM	remaining binding	100%
CNC(=O)c1cc2c(Oc3ccc(NC(=O)C4(C(=O)Nc5ccc(F)cc5)CC4)cc3)ccnc2cc1OC	enzyme activity	inhibitor	radiometric	1 µM	inhibition	87%
Cc1ccc(Nc2nccc(N(C)c3ccc4c(C)n(C)nc4c3)n2)cc1S(N)(=O)=O	cell-free assay	–	–	0.5 µM	remaining signal	78.1%
Cc1ccc(C(=O)NCc2ccsc2)cc1C#Cc1cn(C(C)C)c2ncnc(N)c12	enzyme activity	inhibitor	–	1 µM	activity vs control	72%
O=C(O)c1ccc2c3c1cccc3c(=O)n1c3ccccc3nc21	enzyme activity	inhibitor	–	0.5 µM	remaining activity	94.3%
Cc1ccc(NC(=O)c2ccc(C)c(C(F)(F)F)c2)cc1C#Cc1nn(C2CCC(O)CC2)c2ncnc(N)c12 (centres unmarked)	cell-free assay	–	–	10 µM	remaining signal	56%

SMILES	read-out	action	technique	tested at	endpoint	result
CN([C@@H]1CCc2c(CC(=O)O)c3ccccc3n2C1)S(=O)(=O)c1ccc(F)cc1	cell-free assay	–	competition with immobilised ligand	1 µM	remaining binding	100%
O=c1c2ccccc2[nH]c(=S)n1CCN1CCC(=C(c2ccc(F)cc2)c2ccc(F)cc2)CC1	enzyme activity	inhibitor	–	0.5 µM	remaining activity	91.7%
CNCc1ccc(-c2cc(-c3nc(-c4ccc(S(=O)(=O)C(C)C)cc4)cnc3N)on2)cc1	enzyme activity	inhibitor	–	2 µM	inhibition	75%
CNCc1ccccc1-c1csc([C@H](C)Nc2nc(C)nc3cc(OC)c(OC)cc23)c1	cell-free assay	–	competition with immobilised ligand	1 µM	remaining binding	100%
CCN(CC)CCNC(=O)c1c(C)[nH]c(/C=C2\C(=O)Nc3ccc(F)cc32)c1C	enzyme activity	inhibitor	–	10 µM	inhibition	94%
CNC(=O)Nc1ccc2c(c1)[C@@]1(CC2)OC(=O)N(CC(=O)N(Cc2ccc(F)cc2)[C@@H](C)C(F)(F)F)C1=O	cell-free assay	–	competition with immobilised ligand	1 µM	remaining binding	67%
Cc1[nH]c(/C=C2\C(=O)Nc3ccc(F)cc32)c(C)c1C(=O)N[C@H]1CCN(C(=O)N(C)C)C1	enzyme activity	inhibitor	–	1 µM	remaining activity	43%
Cc1cc(NC(=O)c2cccc3cc(-c4cccc5[nH]nc(N)c45)ccc23)ccc1F	enzyme activity	inhibitor	–	0.1 µM	activity vs control	113%
CCN(CC)c1ccc(C2=NNC(=O)CC2C)cc1[N+](=O)[O-] (centres unmarked)	enzyme activity	inhibitor	–	10 µM	remaining activity	94%
CNC(=O)c1cc(Oc2ccc(NC(=O)Nc3ccc(Cl)c(C(F)(F)F)c3)cc2)ccn1	enzyme activity	inhibitor	–	0.3 µM	inhibition	3%
CN(C)C(=O)Cn1cc(-c2nc([C@@](C)(c3ccc(-c4cnc(N)nc4)cc3)C3CC3)no2)cn1	cell-free assay	–	competition with immobilised ligand	1 µM	remaining binding	98%
O=C1Nc2ccc(Cl)cc2C1=Cc1cc(Cl)c(O)c(Cl)c1	cell-free assay	–	–	0.5 µM	remaining signal	106%
CC1=C(C#N)[C@@H](c2ccc3[nH]nc(C)c3c2)C(C#N)=C(c2ccc(Cl)cc2)N1	cell-free assay	–	competition with immobilised ligand	1 µM	remaining binding	100%
Cc1sc(C(=O)NC2COC2)cc1-n1cc(NC(=O)Nc2c(F)cccc2Cl)cn1	enzyme activity	inhibitor	–	10 µM	remaining activity	86.6%
O=C(Nc1cccnn1)N1CCC(=Cc2cccc(Oc3ccc(C(F)(F)F)cn3)c2)CC1	cell-free assay	–	competition with immobilised ligand	1 µM	remaining binding	100%
C=CC(=O)Nc1cc(Nc2nccc(Nc3cc(Cl)c(F)cc3C(C)(C)O)n2)c(OC)cc1N1CC[C@@H](N(C)C)C1	enzyme activity	inhibitor	–	1 µM	inhibition	16%
